Experimental data as given in paper PMC3565245 (Current Chemical Genomics, 2012).
Structures can show the parent of a compound that is named as a salt. Where two headings read alike, the source gives them in different places.

T1: Giardia lamblia carbamate kinase (glCK) (Giardia intestinalis, UniProt A8BB85)
T1 sequence (A8BB85 1-316): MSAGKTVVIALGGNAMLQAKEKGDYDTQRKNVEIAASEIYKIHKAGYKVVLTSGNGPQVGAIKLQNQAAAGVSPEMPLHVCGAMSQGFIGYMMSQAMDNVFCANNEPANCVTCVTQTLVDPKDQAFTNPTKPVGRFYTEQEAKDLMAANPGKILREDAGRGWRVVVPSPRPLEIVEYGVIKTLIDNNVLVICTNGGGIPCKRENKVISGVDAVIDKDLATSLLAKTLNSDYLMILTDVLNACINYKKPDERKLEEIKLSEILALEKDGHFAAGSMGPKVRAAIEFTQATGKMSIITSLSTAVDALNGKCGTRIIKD

T2: glCK (Giardia intestinalis, UniProt A8BB85)
T2 sequence (A8BB85 1-316): T1 sequence (A8BB85 1-316)

B1: glCK (Giardia lamblia ATCC 50803) (protein)
chain: T1 sequence (A8BB85 1-316)

Experiments:
giardiasis = giardiasis standard of care; cited from earlier work
[1] = target: T1, Giardia lamblia carbamate kinase (glCK); test: Luminescence-based carbamate kinase assay in 1536-well format; assay type: biochemical; settings: for Efficacy (% Inhibition): maximal response of the fitted curve, luminescence assay
How it was run: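 Reaction was started with ADP/carbamoyl phosphate (final 150 µM) plus ATPLite and run 20 min at room temperature before the luminescence read. Data were normalized to DMSO and no-enzyme wells, pattern-corrected, and Hill-fitted for IC50 and efficacy.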

Giardia = settings: maximum screening concentration of 38.3 µM; cited from earlier work
glCK = target: T2, glCK; test: Absorbance-based carbamate kinase assay; assay type: biochemical, Giardia lamblia
How it was run: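 Coupled absorbance assay at room temperature. glCK in 20 mM Tris-HCl pH 7.5 was preincubated 15 min with test compound (final 0.002, 0.02, 0.2, 1, 2, 20, 200 μM; enzyme final 5 nM). It was then added to substrate mix (ADP, carbamoyl phosphate, final 40 µM; 30 mM MgCl2, glucose, NADP, hexokinase, G6P dehydrogenase). NADPH was followed at 340 nm, and IC50 was derived from initial velocities.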

Giardia infection = settings: cited from earlier work
[2] = substrate: Nc1ncnc2c1ncn2[C@@H]1O[C@H](COP(=O)(O)OP(=O)(O)O)[C@@H](O)[C@H]1O; test: Steady-state kinetics of glCK, luminescence assay in 384-well format; assay type: biochemical, Giardia lamblia; settings: other: room temperature, substrate of glCK; pH 8.0
[3] = IC50 Luminescence Assay, Table 3, secondary assay comparison

Molecule	Efficacy (% Inhibition) [1] [%]	IC50 [1, 3] [nM]	IC50 (glCK) [nM]	further results
Cc1ncc([N+](=O)[O-])n1CCO [metronidazole]				single course cure rates (giardiasis): 80–95%
CCN(CC)C(=S)S [Ditiocarb]	77.7			activity in Giardia killing screen (>30% reduction in ATP content) (Giardia): active
O=C1C2CC=CCC2C(=O)N1SC(Cl)(Cl)Cl (stereo not drawn) [Captan]	88.6	2590	470	
CN(C)C(=S)SSC(=S)N(C)C [Thiram]	92.3	4110	640	IC50 ([1]; IC50, values of the running text, chelator class): 4100 nM; activity in Giardia killing screen (>30% reduction in ATP content) (Giardia): active; anti-giardial activities in a mouse model (Giardia infection): anti-giardial activities
O=C([O-])c1ccccc1-c1c2cc(Br)c(=O)cc-2oc2[c]([Hg+])c([O-])c(Br)cc12.[Na+].[Na+].[OH-] [Mercurochrome]	93.8			IC50 ([1]; read-out: IC50 Luminescence Assay, Table 3, secondary assay comparison): 2060 nM; IC50 (glCK; read-out: IC50 Absorbance Assay, 5 nM glCK, inhibitor up to 200 μM): 220 nM
N.N.[Cl][Pt][Cl] [Cisplatin]	88.2			
CCOC(=S)SSC(=S)OCC [Bis(ethylxanthogen)]	82.3			
CC(C)(C)C(=O)OCOP(=O)(COCCn1cnc2c(N)ncnc21)OCOC(=O)C(C)(C)C [Adefovir dipivoxil]	83.6	16300	> 200000	
CCN(CC)C(=S)SSC(=S)N(CC)CC [Disulfiram]	90.5	580	1390	activity in Giardia killing screen (>30% reduction in ATP content) (Giardia): active; anti-giardial activities in a mouse model (Giardia infection): anti-giardial activities
Oc1cc2c(cc1O)[C@H]1c3ccccc3CN[C@@H]1CC2 (racemic) [Dihydrexidine hydrochloride]	82.9			
O=C(O)Cc1ccc(O)c(O)c1 [3,4-Dihydroxyphenylacetic acid]	80.2	6510	11700	
CCS(=O)(=O)CCn1c([N+](=O)[O-])cnc1C [tinidazole]				single course cure rates (giardiasis): 80–95%
C[C@@](Cc1ccc(O)c(O)c1)(NN)C(=O)O [Carbidopa]	79.4	5800	> 200000	
O=C(O)[C@@H](S)[C@@H](S)C(=O)O [Succimer]	85.5	650	540	
Oc1ccc(C2CNCCc3c2cc(O)c(O)c3Cl)cc1 (stereo not drawn) [Fenoldopam]	84.5			
Oc1cccc(O)c1O [Pyrogallol]	77.4	16300	2700	
CN1CCc2cccc3c2[C@H]1Cc1ccc(O)c(O)c1-3 [Apomorphine hydrochloride hemihydrate]	89.4	3260	> 200000	
O=C(O)c1cc(O)c(O)c(O)c1 [Gallic acid]	89.2	650	11400	
OC[C@H]1O[C@H]([S-])[C@H](O)[C@@H](O)[C@@H]1O.[Au+] [Aurothioglucose]	81.2			
B1				Km [2]: 58.3 ± 2.4 µM
